Consider 27 compounds from PubChem BioAssay AID2632 (Broad Institute, 2010).

For this assay, the system named is T. cruzi in NIH3T3, immunofluorescence replication, 4 d. Kind of assay: amastigote replication in infected NIH3T3 cells – imaging, immunofluorescence, NIH3T3 host cells, mechanism study for T. cruzi infection inhibitor project, late-stage follow-up (AID 2632). Conditions: active compounds read low. The essentials:
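Test system: NIH3T3 host cells infected with Trypanosoma cruzi. Probe or stimulus: trypomastigotes, MOI 100:1. Compound: single dose per compound at tenfold its IC50. Incubation: 2 h parasite infection, then 4-day compound exposure. Measured by: immunofluorescence imaging with anti-T. cruzi antibody and DAPI. Read-out basis: percent of 50 infected cells holding more than 4 amastigotes.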

Take `CCOc1ccc2oc(=O)cc(CN3CCN(Cc4ccccc4)CC3)c2c1`: where the note is “at 2.16 µM”, the percent infected cells with replication was 0%.
In the case of `COc1ccc(CCN(C)C(=O)C2CCCN(Cc3ccc(OC)c(OC)c3)C2)cc1OC` (configuration not stated), the percent infected cells with replication (at 1 µM) was 6%.
With `O=C(NCC1CCCN(Cc2cccc(C(F)(F)F)c2)C1)c1ccc(F)cc1` (configuration not stated), the percent infected cells with replication (at 1.11 µM) is 2%.
For `CCn1ncc(CN2CCCC(C(=O)c3cccc(OC(C)C)c3)C2)c1C` (configuration not stated), the percent infected cells with replication (at 0.32 µM) is 2%.
In the case of `Cc1ccccc1OCCCCCn1ccnc1`, the percent infected cells with replication (at 5.3 µM) is 4%.
For `COc1ccccc1/C=C/C(=O)OCCCN(C)C`, the percent infected cells with replication (at 7.93 µM) was 6%.
Regarding `CC(C)Oc1cccc(C(=O)C2CCCN(Cc3cnn(C(C)C)c3)C2)c1` (configuration not stated), the percent infected cells with replication (at 0.38 µM) was 0%.
For `Fc1ccc(CCNCc2ccc(Cl)c(Cl)c2)cc1`, the percent infected cells with replication (at 1.22 µM) is 0%.
As for `COCc1cc(CN2CCCC(CNC(=O)c3ccc(F)cc3)C2)ccc1OC` (configuration not stated), under “at 1.18 µM”, the percent infected cells with replication was 0%.
Consider `CC(C)Oc1cccc(C(=O)C2CCCN(Cc3cnc(N4CCCC4)s3)C2)c1` (configuration not stated), for which the percent infected cells with replication (at 1.4 µM) was 2%.
Turning to `O=S(=O)(NCC(c1cccnc1)N1CCN(c2ccc(F)cc2)CC1)c1ccccc1` (configuration not stated), the percent infected cells with replication (at 0.66 µM) is 0%.
On to `CC1CC(C)CN(CCOCCSc2ccccc2)C1` (configuration not stated), for which the percent infected cells with replication (at 0.89 µM) is 2%.
Take `CC(=O)c1cccc(CN2CCCC(CCC(=O)NCc3ccc(F)c(F)c3)C2)c1` (configuration not stated): the percent infected cells with replication (at 0.7 µM) is 8%.
For the compound `CN(Cc1ccccc1)C(=O)C1CCCN(Cc2cccc(Cl)c2)C1` (configuration not stated), the percent infected cells with replication (at 1.1 µM) is 0%.
As for `O=C(CNc1cccc2ccccc12)N/N=C/c1ccc([N+](=O)[O-])o1`, the percent infected cells with replication (at 0.64 µM) was 6%.
On to `CC(C)(C)OC(=O)N/N=C\c1ccc([N+](=O)[O-])s1`, for which the percent infected cells with replication (at 27 µM) is 2%.
In the case of `CC(C)=CCCC(C)CN(C)CCc1ccccn1` (configuration not stated), the percent infected cells with replication (at 0.83 µM) is 2%.
With `CC(C)c1cccc(OCCCCN(C)C)c1`, the percent infected cells with replication (at 5.87 µM) is 0%.
As for `CCCn1ncc(CN2CCCC(C(=O)c3cccc(OC(C)C)c3)C2)c1C` (configuration not stated), the percent infected cells with replication (at 0.54 µM) is 4%.
For the compound `CCc1ccc2nc(N(CCN(C)C)C(=O)c3ccc4ncsc4c3)sc2c1`, the percent infected cells with replication (at 0.87 µM) is 2%.
Take `Cc1ccc(NC(=O)CCC(=O)N/N=C/c2ccc([N+](=O)[O-])o2)cc1C`: the percent infected cells with replication (at 0.16 µM) is 0%.
For `CSc1ccc(CN2CCCC(CNC(=O)c3ccc(F)cc3)C2)cc1` (configuration not stated), under “at 1.2 µM”, the percent infected cells with replication was 6%.
Consider `COC(=O)N/N=C/c1ccc([N+](=O)[O-])o1`, for which the percent infected cells with replication (at 4.69 µM) is 8%.
Regarding `CC1CCCN(C(=O)Cc2cn(Cc3cccc(Cl)c3)c3ccccc23)C1` (configuration not stated), under “at 17.9 µM”, the percent infected cells with replication was 0%.
Regarding `OC(COc1ccc2ccccc2c1Br)Cn1ccnc1` (configuration not stated), for the setting “at 5.01 µM”, the percent infected cells with replication is 2%.
Regarding `COc1cc(C(=O)NCCC(C)C)ccc1OCc1ccc(Cl)cc1Cl`, where the note is “at 13 µM”, the percent infected cells with replication is 0%.
With `O=C(Cc1cn(Cc2cccc(Cl)c2)c2ccccc12)N1CCCCCC1`, the percent infected cells with replication (at 17.5 µM) is 2%.
